# MrgX1 antagonist: antagonists of human MrgX1 receptor, primary screen, HEK293 cells, Fluo-4 calcium flux | BAM8-22 antagonism; active compounds read low | 1.3% of 310,000 active | B-score at 10 µM | Mas-related G-protein coupled receptor member X1 (Homo sapiens), Q96LB2 | AID 588676, 2011;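 active = calcium-response B-score plate-corrected more than 3 library SD below zero, starting fluorescence within 5 deviations, no agonist response on first addition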;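 note: peak minus trough fluorescence over baseline after final BAM8-22 challenge near maximal dose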
# Target sequence (Q96LB2 whole entry, looked up): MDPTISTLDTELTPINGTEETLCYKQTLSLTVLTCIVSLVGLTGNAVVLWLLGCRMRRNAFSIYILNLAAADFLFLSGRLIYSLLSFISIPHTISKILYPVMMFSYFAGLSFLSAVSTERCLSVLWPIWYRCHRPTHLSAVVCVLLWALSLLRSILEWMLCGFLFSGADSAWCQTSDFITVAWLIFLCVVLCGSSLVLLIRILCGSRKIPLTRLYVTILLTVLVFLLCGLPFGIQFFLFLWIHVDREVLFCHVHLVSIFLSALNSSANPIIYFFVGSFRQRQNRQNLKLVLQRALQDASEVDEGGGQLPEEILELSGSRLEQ
# MrgX1 ag: agonists of human MrgX1 receptor, primary screen, HEK293 cells, Fluo-4 calcium flux; Fluo-4 calcium fluorescence, agonist mode; active compounds read high; B-score at 10 µM; 0.44% of 310,000 active;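 active = calcium response B-score plate-corrected fluorescence ratio at least 3 library SD, with starting fluorescence B-score inside 5 SD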
#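 Test system: HEK293 cells stably expressing human MrgX1 receptor; amount: 15,000 cells per well; doses: compound delivered in addition one of three; times: overnight plating before 1 h dye loading; detection: Fluo-4 NW calcium-flux fluorescence, kinetic read; read-out basis: B-scored fluorescence response ratio; controls: positive and negative controls per plate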
# RGS4 inh: RGS4 inhibitors, primary screen, cell-based, HEK293 M3R inducible RGS4, calcium flux | B-score at 10 µM | Regulator of G-protein signaling 4 (Homo sapiens), P49798 | 0.45% of 310,000 active | AID 463165, 2010 | Fluo-4 calcium flux; active compounds read high; triggered by carbachol at its EC20;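 active = B-score, a plate-corrected calcium signal, over three deviations above library mean, with baseline fluorescence within five deviations of library mean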;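 note: RGS4 expression induced by doxycycline in cells with stable M3 receptor; B-score is computed from the integrated fluorescence ratio over baseline after carbachol; higher B-score means a larger calcium signal and so more RGS4 inhibition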
# Target sequence (P49798 whole entry, looked up): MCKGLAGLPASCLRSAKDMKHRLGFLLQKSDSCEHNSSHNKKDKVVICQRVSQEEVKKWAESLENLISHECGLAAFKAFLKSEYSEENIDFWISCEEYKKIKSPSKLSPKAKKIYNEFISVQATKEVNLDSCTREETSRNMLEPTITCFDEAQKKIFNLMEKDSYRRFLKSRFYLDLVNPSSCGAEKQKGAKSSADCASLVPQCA
# RGS4 pot: RGS4 potentiators or activators, primary screen, cell-based, HEK293 M3R inducible RGS4, calcium flux; carbachol calcium flux Fluo4; active compounds read low; B-score at 10 µM; 0.92% of 310,000 active; AID 463111, 2010;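 active = B-score of the integrated calcium signal more than 4 SD below the library mean, with starting fluorescence not abnormally high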;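 note: negative B-score means reduced calcium response which marks RGS4 activation or potentiation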
#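 System: HEK293 FlpIn-TREx cells, stable M3R, doxycycline-inducible RGS4. Timing: overnight RGS4 induction, 30 min dye load 37 °C, 20 min compound RT. Also added: carbachol, ECmax concentration. Measured by: Fluo4 fluorescence kinetic imaging of calcium. Evaluation: integrated calcium ratio converted to B score.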
# MrgX1 PAM: positive allosteric modulators of MrgX1, primary screen, HEK293 cells, Fluo-4 calcium flux; Mas-related G-protein coupled receptor member X1 (Homo sapiens), Q96LB2; FDSS; active compounds read high; 0.63% of 310,000 active; B-score at 10 µM;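 active = plate-corrected calcium response at least 3 library SD above typical, normal starting fluorescence, not activating the receptor alone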;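 note: compound read alongside a low EC10 to EC30 dose of BAM8-22 agonist; peak minus trough fluorescence over baseline measured at the second addition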
# * = called active by the depositor; i = inactive; nt = not tested or not shown. A selection: hits, their analogues and other compounds. The true share with any hit is near 3.5%.
SMILES,MrgX1 antagonist,MrgX1 ag,RGS4 inh,RGS4 pot,MrgX1 PAM
O=C(O)CCCCCN1C(=O)/C(=C\c2cn(-c3ccccc3)nc2-c2cccs2)SC1=S,i,i,i,-7*,i
Cc1ccc2nc(C)/c(=N\O)c(C)nc2c1,i,i,i,i,10*
O=C(c1cccc(C(F)(F)F)c1)C1CCCN(C(=O)/C=C/c2cnc[nH]2)C1 (configuration not stated),i,i,i,i,i
CCOC(=O)Cn1nnnc1CN1CCN(c2ccc(OC)cc2)CC1,i,i,i,i,i
CCCc1ccc(OCc2ccc(C(=O)NN)o2)c(OC)c1,-5.3*,i,i,i,i
O=C(NC(=S)Nc1ccccc1Cl)c1ccco1,i,i,i,i,i
CCC/C=C1/CCCOC(C(=O)NCc2ccc(S(C)(=O)=O)cc2)(C(F)(F)F)C1 (configuration not stated),i,i,i,i,i
CCOC(=O)c1nn(-c2cc(C(=O)OC)cc(C(=O)OC)c2)cc1O,i,i,i,i,i
O=C1CCC2S/C(=C/Nc3ccc(C(F)(F)F)cc3)C(=O)N12 (configuration not stated),-4.8*,i,i,i,i
COc1ccc(O[C@H]2C=C[C@@H](c3ccccc3)O[C@@H]2COC(=O)CC/C(C)=N/OC[C@@H](O)COCc2ccco2)cc1,i,i,i,-9.7*,i
Cc1ccc(C)c(N2CCN(C(=O)CCCN3C(=S)NC(C)(C)CC3C)CC2)c1 (configuration not stated),-4.6*,i,i,i,i
O=[N+]([O-])c1ccc(N/N=C/C=C/c2ccco2)cc1,-10*,i,i,-7.4*,i
COc1ccc(NC(=O)CN2C(=O)/C(=C3\SC(=S)N(C4CCS(=O)(=O)C4)C3=O)c3ccccc32)cc1 (configuration not stated),i,i,i,i,11*
O=C(NNC(=S)NC(=O)c1ccccc1Cl)c1cccc([N+](=O)[O-])c1,i,103*,i,i,i
COc1cc(/C=N/n2cc(-c3ccccc3)[nH]c2=S)cc(OC)c1O,i,i,i,i,11*
COc1cc(/C=C2/C(=N)N3C(=NC2=O)SN=C3S(=O)(=O)C(C)C)ccc1OS(=O)(=O)c1ccccc1,i,i,i,i,13*
O=C1/C(=C/c2cccc(F)c2)SC(=S)N1NS(=O)(=O)c1ccccc1,i,i,i,i,i
Cc1cccc(-c2noc(Cc3ccccc3)n2)c1,-8.2*,i,i,i,i
Cc1cc(C)n(-c2nnc(C)n2/N=C/c2ccccc2O)n1,i,i,i,i,i
CCOc1ccccc1NC(=S)N1CCCCCC1,i,i,i,i,i
O=[N+]([O-])c1cc([N+](=O)[O-])c2cc3ccccc3nc2c1,i,28*,14*,i,i
CCOC1=C/C(=C/c2c(N)n3nc(CC(=O)N4CCCCC4)sc3nc2=O)C=CC1=O,i,i,i,i,i
Cc1ccc(SCC(=O)OCC(=O)N(C)CC(=O)Nc2ccc(F)cc2)cc1C,i,48*,i,i,i
CCCCN(CCCNC(=O)c1c(C)cc(=O)oc1C)c1ccccc1,-7.9*,i,i,i,i
O=C(COc1ccc(Br)cc1)N(Cc1ccccc1)c1ccccn1,i,i,i,i,i
SMILES,MrgX1 antagonist,MrgX1 ag,RGS4 inh,RGS4 pot,MrgX1 PAM
CCOP(=O)(OCC)C(NC(=O)c1cc([N+](=O)[O-])cc([N+](=O)[O-])c1)C(F)(F)F (configuration not stated),i,i,i,i,i
COc1cccc2cc(C(=O)NNC(=O)c3ccc(Br)cc3)c(=O)oc12,i,i,i,i,i
COc1ccc(Oc2ccccc2/C=N/O)cc1,i,i,i,i,i
O=C(NNC(=O)C1C2CCC(C2)C1C(=O)O)c1cccc(Cl)c1 (configuration not stated),i,i,i,i,i
CCCN(CC(=O)Nc1ccc(F)c(F)c1F)C(=O)c1ccc2c(=O)n3c(nc2c1)CCC3,i,i,i,i,i
CCCCn1nc(NS(=O)(=O)c2cccc3nonc23)c2cc3cccc(C)c3nc21,i,i,i,i,7.1*
COc1ccc(N2CC(O)(c3ccc(OC(F)F)cc3)[N+]3=C2CCCC3)cc1 (configuration not stated),i,i,i,-8.3*,i
COc1ccc(N=CC2=C(O)CC(C)(C)CC2=O)cc1,-6.5*,i,i,i,i
CC(C)CCn1c(COc2ccccc2)n[nH]c1=S,i,i,i,-7.1*,i
CCN(CC)CCNC(=O)C1c2ccccc2Oc2ccccc21,i,i,i,-7.2*,i
CCc1noc(C)c1C(=O)N1CC(C)OC(C)C1 (configuration not stated),i,i,i,i,i
O=C(CCCO)c1ccc2c(c1)OCCO2,i,i,i,i,i
COc1cccc(N2C(=O)CC(NNc3nc4ccccc4s3)C2=O)c1 (configuration not stated),i,30*,i,i,i
CCC(=O)Nc1ccc(NC(=O)c2ccc3c(c2)OCO3)cc1,i,i,i,i,i
COc1cc(OC)cc(-c2nnc(Sc3ccc(C=O)cc3[N+](=O)[O-])o2)c1,-4.5*,i,7.2*,i,i
C/C(=C\c1ccccc1)C(=O)Nc1ccc(Cl)cn1,i,i,i,i,i
O=Cc1nc(-c2ccc(Cl)cc2)n2ccccc12,i,i,i,i,i
N#CCC(=O)N/N=C1\CCCCC1C1CCCCC1 (configuration not stated),i,i,i,i,i

# Screens as filed in PubChem BioAssay.
